From PubChem BioAssay
CHOP inhibitor = inhibitors of CHOP induction in ER stress response; CHO-K1 CHOP-promoter luciferase, tunicamycin-induced, 15-18 h; inhibition, % at 10 µM; 220,000 tested, 3.8% active; AID 2732;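 active = compounds that reduced the stress-induced luciferase reporter signal by more than about 70% of percent inhibition, limit read from the data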
UPR XBP1 act = activators of adaptive arm of unfolded protein response (XBP1) | CHO-XBP1 luciferase reporter, IRE1-XBP1 UPR activation, luminescence; percent of tunicamycin response, DMSO as zero | activation, % at 20 µM | 330,000 tested, 0.33% active;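 active = versus positive control, 20 µM dose yields 30% or more activation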
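Material: CHO-XBP1 cells stably carrying IRE1-XBP1-driven luciferase reporter / Amount: 1000 cells per well / Compound: 20 µM, 1% DMSO / Times: 6 h treatment, 37 °C / Detection: luciferase luminescence / Measure: % activation of reporter signal versus tunicamycin and DMSO controls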
UPR CHOP act = apoptotic UPR (CHOP) activation; CHO-CHOP luciferase reporter, luminescence; percent of tunicamycin response over DMSO baseline; 330,000 tested, 0.34% active; activation, % at 10 µM; AID 449763;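 active = at 10 µM dose, activation of 40% or more, normalized to positive control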
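Evaluation: % reporter activation, DMSO baseline versus tunicamycin full activation; System: CHO-CHOP luciferase reporter cell line; Input: 500 cells/well; Incubation: 6 h compound treatment, 37 °C; Measured by: Steady-Glo luciferase luminescence; Dosing: one dose, 10 µM in 0.5% DMSO; Buffer or medium: F12 medium, 10% FBS; Benchmarks: positive tunicamycin 10 µg/mL, negative DMSO alone.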
V-ATPase pH = yeast V-ATPase proton transport regulation by pHLuorin; S. cerevisiae, pHLuorin cytosolic pH fluorescence; response, % at 10 µM; 350,000 tested, 0.37% active; in the data active = response mostly above about 7.3%, no sharp cut-off; inactive = mostly below about 5.4%; note: actives read high
Tb MetRS inh = Trypanosoma brucei MetRS inhibition; purified T. brucei MetRS, ATP depletion, Kinase-Glo luminescence; inhibition, % at 11.9 µM; 360,000 tested, 0.4% active;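 active = inhibition above a per-plate cutoff of the control wells' mean inhibition plus 3 SD, cut at about 5.5% in these data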
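Measured by: Kinase-Glo luciferase luminescence reporting remaining unconsumed ATP. Material: purified T. brucei MetRS enzyme. Doses: 11.9 µM compound single dose, 0.9% DMSO. Medium: HEPES buffer containing pyrophosphatase, BSA, spermine, DTT. Times: 15 min preincubation, 2 h reaction, all 25 °C. Reagent: methionine, ATP and bulk E. coli tRNA.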
TbMetRS confirm = confirmation of Trypanosoma brucei MetRS inhibitors; shares compounds with Tb MetRS inh; T. brucei MetRS enzyme, luminescence (ATP depletion); inhibition, % at 11.9 µM; 1,400 tested, 93% active; AID 624412; in the data active = inhibition above about 7%
Jurkat tox = counter-screen for T. brucei MetRS inhibitors: Jurkat cell cytotoxicity; 1,400 tested, 12% active; inhibition, % at 8.3 µM; Jurkat cells viability, ATP luminescence; AID 624413; shares compounds with Tb MetRS inh; in the data active = inhibition above about 15%
Tb MetRS inh FP = orthogonal test for Trypanosoma brucei MetRS inhibitors; purified T. brucei MetRS, fluorescence polarization; shares compounds with Tb MetRS inh; AID 651607; 1,400 tested, 44% active; inhibition, % at 11.9 µM; in the data active = inhibition above about 17%
Hits are given with their value; n = inactive; x = no result shown. This excerpt belongs to a sample that is enriched for hits.

SMILES | CHOP inhibitor | UPR XBP1 act | UPR CHOP act | V-ATPase pH | Tb MetRS inh | TbMetRS confirm | Jurkat tox | Tb MetRS inh FP
NC(=O)CSc1nc2ccccc2c(=O)n1-c1ccccc1 | x | n | n | n | n | x | x | x
O=C(CSc1nnc2c(n1)[nH]c1ccc(F)cc12)NCc1ccc(F)cc1 | x | n | n | n | 17.1 | 70.7 | n | 49.1
COc1ccc(CCC(=O)Nc2c(-c3ccc(N(C)C)cc3)[nH][nH]c2=O)cc1 | x | x | x | x | 14.0 | n | n | n
O=C(CSc1nnc2c(n1)[nH]c1ccccc12)Nc1ccc2c(c1)OCO2 | n | n | n | n | 75.6 | 83.0 | n | 70.6
Cc1ccc(/C=C2\SC(=S)N(CCC(=O)NNC(=O)c3ccccc3O)C2=O)cc1 | x | n | n | n | n | x | x | x
O=C(C/C=N\OCc1ccc([N+](=O)[O-])cc1)Nc1ccc(Cl)cc1 | n | n | n | n | 74 | 101 | n | 80
O=C(CNC(=O)c1ccc2c(c1)OCO2)N/N=C(Br)/C=C/c1ccccc1 | n | n | n | n | 35 | 52 | 29 | 42
O=C(Nc1cccc(/C=C/c2nc3ccccc3c(=O)[nH]2)c1)c1ccccc1Cl | n | n | n | n | n | x | x | x
CNc1cc(CSc2ccc(Cl)cc2)nc(C)n1 | n | n | n | n | n | x | x | x
Cc1ccc2[nH]c3c(N4CCN(Cc5ccccc5)CC4)ncnc3c2c1 | n | n | n | n | 8.1 | 18 | 15 | n
OC[C@@H]1CN(CCc2ccccc2)C[C@H](n2cnc3c(NCc4ccc(F)cc4)ncnc32)O1 | x | x | x | x | n | x | x | x
CC(=O)NCCNC(=O)c1ccc(Cn2c(=O)[nH]c3ccsc3c2=O)cc1 | x | n | n | n | n | x | x | x
O=S(=O)(c1cccc(C(F)(F)F)c1)N1CCC(c2cc(-c3cccc4ccccc34)n[nH]2)CC1 | n | n | n | n | n | x | x | x
COc1ccc(OC)c(CN2C(=O)CSCC2(C)C(=O)Nc2c(C)cccc2C)c1 (stereo not drawn) | x | x | x | x | n | x | x | x
O=c1[nH]c2ccc(Cl)cc2c(=O)n1Cc1ccco1 | 80.6 | n | n | n | 9.4 | 27.9 | n | n
O=C(CN1CCN(Cc2ccc(Cl)cc2)CC1)N/N=C/c1c[nH]c2ccccc12 | n | n | n | n | 8.4 | 30.8 | n | n
Cc1cccc(C)c1OCc1nnc(SCC(=O)Nc2nccs2)n1-c1ccccc1 | n | n | n | n | n | x | x | x
CCOC(=O)c1ccc2c(c1)NCc1cccc(OC)c1O2 | n | n | n | n | 5.8 | 10.8 | n | n
COc1cccc(C(NC(C)=O)c2nc(-c3ccncc3)cs2)c1 (stereo not drawn) | x | x | x | x | n | x | x | x
Cc1ccc(NC(=O)CN(C)C(=O)CCOc2cccc(C)c2)cc1 | n | n | n | n | 6.0 | 11.4 | n | n
Cc1cc(Cl)ccc1OCc1cn2cccnc2n1 | n | n | n | n | 11.4 | 21.3 | n | n
COc1ccc(C(=O)N(C)[C@H]2C[C@H]3c4[nH]c5ccccc5c4CCN3C(=O)[C@H]2CO)cc1 | x | x | x | n | 44 | 62 | n | 26
OCCNc1ncnc2c1nnn2Cc1ccccc1Cl | x | x | x | n | n | x | x | x
O=C(Nc1cccnc1)c1ccc(COc2cc(Cl)ccc2Cl)o1 | n | n | n | n | 6.8 | 15 | n | 18
Cc1cccc(S(=O)(=O)c2c(N)n(Cc3ccco3)c3nc4ccccc4nc23)c1 | n | n | n | n | n | x | x | x
SMILES | CHOP inhibitor | UPR XBP1 act | UPR CHOP act | V-ATPase pH | Tb MetRS inh | TbMetRS confirm | Jurkat tox | Tb MetRS inh FP
C=CCc1cccc(CNc2nc3ccccc3n2C)c1O | x | n | n | n | 28 | 46 | n | 26
COc1cccc(NC(=O)CSc2nnc3c(n2)[nH]c2ccc(C)cc23)c1 | x | n | n | n | 80 | 96 | n | 93
O=[N+]([O-])c1ccc(CSc2nnc(SCc3ccc(Cl)cc3)s2)cc1 | n | n | n | n | n | x | x | x
Oc1oc(-c2ccc(Br)cc2)nc1C=Nc1ccc(Br)cn1 | n | n | n | n | 8.7 | 65 | n | 32
S=C(NCCSCc1ccc(Cl)c(Cl)c1)Nc1ccccc1 | x | n | n | n | 41 | 57 | n | 41
NC(Cc1ccc(Cl)cc1)c1csc(NC(=O)Nc2ccccc2)n1 (stereo not drawn) | x | x | x | x | 60.6 | 86.9 | n | 85.3
CN(C(=O)COC(=O)c1cc(-c2ccccc2Cl)nc2ccccc12)C1CCS(=O)(=O)C1 (stereo not drawn) | n | n | n | n | n | x | x | x
Cc1cccc(N(CC(=O)NC(C)(C)C)C(=O)CS(=O)CC(=O)Nc2ccc3c(c2)OCO3)c1 (stereo not drawn) | n | n | n | n | n | x | x | x
Cc1ccc2nc(/C(C#N)=C/c3cn[nH]c3-c3ccc(F)cc3)[nH]c2c1 | n | n | n | n | 24.3 | 50.9 | 56.9 | 46.9
Cc1ccc(Cl)cc1N1CCN(Cc2nc3c(c(=O)[nH]c(=O)n3C)n2Cc2ccccc2F)CC1 | x | n | n | n | n | x | x | x
O=C(NCC1CCN(Cc2ccccc2F)CC1)Nc1cccc(Br)c1 | x | n | n | n | n | x | x | x
COC(=O)C1=C(N)Oc2cc(C)n(Cc3cccnc3)c(=O)c2C1c1cc(OC)ccc1OC (stereo not drawn) | n | n | n | n | 39.6 | 6.1 | n | n
CC(C)[C@@H]1Cc2[nH]n(C)c(=O)c2[C@H](c2ccc(F)cc2)O1 | x | x | x | x | n | x | x | x
CCCOC(=O)c1ccc(Oc2cn[nH]c2-c2ccc(O)cc2O)cc1 | n | n | n | n | n | x | x | x
CCCn1cnc2cc(NCc3cccc(OC)c3O)ccc21 | n | n | n | n | 8.4 | 15 | n | n
O=C(Cn1c(NCCO)nc2ccccc21)c1ccc([N+](=O)[O-])cc1 | x | n | n | n | 19.6 | n | n | n
CCN1C(=O)[C@H]2[C@@H](c3ccc(C(F)(F)F)cc3)N[C@]3(CCCN(Cc4ccco4)C3=O)[C@H]2C1=O | x | x | x | n | n | x | x | x
Cc1cccn2c(=O)c3cc(S(=O)(=O)c4ccccc4)c(=N)n(Cc4cccnc4)c3nc12 | x | n | n | n | n | x | x | x
COc1cccc(-c2nc(NCc3ccccc3)c3ccccc3n2)c1O | x | n | n | n | n | x | x | x
CC(C)C1CC(=O)NC(SCC(=O)Nc2ccc(Br)cc2)=C1C#N (stereo not drawn) | n | n | n | n | 12 | 18 | n | n
CCO[C@H]1OC(C(=O)NCc2nc3ccccc3[nH]2)=C[C@@H](c2csc3ccccc23)[C@@H]1CCCO | n | n | n | n | 7.6 | 38 | n | n
COc1ccc(OCC(O)Cn2cnc(-c3ccc(Br)cc3)c2)cc1 (stereo not drawn) | n | n | n | n | 14 | 22 | n | n
NS(=O)(=O)c1ccc(CCNC(=O)CCCn2c(=O)[nH]c3ccc(Br)cc3c2=O)cc1 | n | n | n | n | 13.5 | 21.8 | n | n
